Activity, MIC and Stability data for two compounds are collected here from ChEMBL document CHEMBL5223087, “First-in-Class Cyclic Temporin L Analogue: Design, Synthesis, and Antimicrobial Assessment” (J Med Chem, 2021).

In brackets after ≈: the same amount, converted by molar mass. Activity calls are given as the source filed them. Bridge positions count the residues as written; N and C are the ends. Square brackets hold non-standard residues; d marks the D form. Peptide text beside a SMILES is read from it.

The nature of data set [1]: Membrano-lytic effect in bacterial inner membrane mimic DOPE/DOPG/CL (63:23:12) large unilamellar vesicles at 10 uM by varian cary eclipse fluorescence spectrometry analysis. The class given is cell membranes.
The subject of data set [2] is HaCaT. The experiment in a line: Cytotoxicity against human HaCaT cells assessed as reduction in cell viability at 25 uM measured after 2 hrs by MTT assay. The class given is toxicity, cell-based. The essentials:
(§1)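 HaCaT keratinocytes seeded at 4 × 10⁴/well in DMEM with 4 mM glutamine and 2% FBS, no antibiotics, overnight at 37 °C, 5% CO2. Medium replaced with peptide-containing DMEMg for 2 or 24 h. MTT 0.5 mg/mL in Hank's buffer 4 h, formazan dissolved in acidified isopropanol, A570. Viability as % of untreated cells; mean of three independent experiments ± SEM.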
(Tetrazolium dyes change colour on reduction, which living cells bring about.)

Data set [3] in a line: Membrano-lytic effect in bacterial inner membrane mimic DOPE/DOPG/CL (63:23:12) large unilamellar vesicles at 5 to 50 uM by varian cary eclipse fluorescence spectrometry analysis. The format is cell membranes. The conditions noted are these: dose 5-50 µM.
Data set [4] concerns Pseudomonas aeruginosa. The data set can be described thus: Antimicrobial activity against Pseudomonas aeruginosa ATCC 27853 assessed as reduction in bacterial growth incubated for 16 to 18 hrs by microdilution susceptibility test. The class given is functional. Conditions: time 16-18 hrs. The essentials: (§2)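 Broth microdilution in Mueller–Hinton broth. Mid-log bacteria at 1 × 10⁶ CFU/mL final, peptide twofold serial dilutions 100 to 0.78 μM final. Incubated 16–18 h at 37 °C. MIC taken as the lowest concentration giving total (100%) growth inhibition.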
(Dilution methods test growth across graded concentrations, often in twofold steps.)

A short description of data set [5]: Membrano-lytic effect in bacterial inner membrane mimic DOPG/CL (58:42) large unilamellar vesicles at 50 uM by varian cary eclipse fluorescence spectrometry analysis. The format is cell membranes.
Data set [6] can be described thus: Disaggregation property of compound in LPS at 20 uM after 1 hr by Tht fluorescence based assay. The class given is physicochemical. The essentials: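 Peptide 20 μM incubated 1 h with LPS 1 mg/mL and ThT 25 μM. Aggregation read as ThT emission at 482 nm, excitation 450 nm. ThT alone and peptide alone served as controls.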
The subject of data set [7] is Escherichia coli. The experiment in a line: Antimicrobial activity against Escherichia coli ATCC 25922 assessed as reduction in bacterial growth incubated for 16 to 18 hrs by microdilution susceptibility test. The format is functional. Conditions: time 16-18 hrs. The essentials:
as §2

Data set [8] has as its system HaCaT. The data set can be described thus: Cytotoxicity against human HaCaT cells assessed as reduction in cell viability at 50 uM measured after 2 hrs by MTT assay. The class given is toxicity, cell-based. The essentials:
as §1

The subject of data set [9] is HaCaT. The experiment in a line: Cytotoxicity against human HaCaT cells assessed as reduction in cell viability at 50 uM measured after 24 hrs by MTT assay. The format is toxicity, cell-based. The essentials:
as §1

Data set [10] can be described thus: Induction of membrane leakage in DOPG/CL (58:42) large unilamellar vesicles at 5 to 50 uM incubated for 10 mins. Conditions: dose 5-50 µM. The essentials: (§3)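 Free probe removed by Sephadex G-50 gel filtration. Peptide added at 5–50 μM. ANTS dequenching followed 10 min (excitation 385 nm, emission 512 nm). Leakage normalised to Triton X-100 maximum.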
In data set [11] the test system is Serum. The experiment in a line: Proteolytic stability in human serum incubated for 0.25 to 12 hrs by RP-UHPLC analysis. Conditions: time 0.25-12 hrs. The class given is ADME, cell-free.
A short description of data set [12]: Induction of DOPG/CL (58:42) large unilamellar vesicles membrane fluidity at 5 uM (reference value: -0.32). The essentials: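 LUVs of DOPG/CL 58/42 prepared by extrusion (0.1 μm), Laurdan 1 μM incorporated, hydrated in PBS pH 7.4; lipid 100 μM final. Peptide added at 5 or 30 μM; spectra recorded after 10 min at 25 °C. Fluidity expressed as GP = (I440 − I490)/(I440 + I490).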

Data set [13] is described as follows: Induction of DOPG/CL (58:42) large unilamellar vesicles membrane fluidity at 5 uM (reference value: -0.32).
Data set [14] in a line: Induction of membrane leakage in DOPE/DOPG/CL (63:23:12) large unilamellar vesicles at 5 to 50 uM incubated for 10 mins. The conditions noted are these: dose 5-50 µM. The essentials:
as §3

The subject of data set [15] is HaCaT. The experiment in a line: Cytotoxicity against human HaCaT cells assessed as reduction in cell viability at 3.125 to 100 uM measured after 2 to 24 hrs by MTT assay. Conditions: dose lower 3.125 µM, time lower 2 hrs, dose upper 100 µM, time upper 24 hrs. The format is toxicity, cell-based. The essentials:
as §1

Data set [16] is described as follows: Membrano-lytic effect in bacterial inner membrane mimic DOPG/CL (58:42) large unilamellar vesicles at 30 uM by varian cary eclipse fluorescence spectrometry analysis. The format is cell membranes.
Data set [17] relates to Staphylococcus aureus. The experiment in a line: Antimicrobial activity against MRSA-resistant Staphylococcus aureus ATCC 43300 assessed as reduction in colony formation at 12.5 uM incubated for 30 min by time kill assay. The format is functional, organism-based.
Data set [18] has as its system Staphylococcus aureus. The experiment in a line: Antimicrobial activity against MRSA-resistant Staphylococcus aureus ATCC 43300 assessed as reduction in colony formation at 12.5 uM incubated for 24 hrs by time kill assay. The class given is functional, organism-based.

Turning to `CC[C@H](C)[C@H](NC(=O)[C@H](CCCNC(=N)N)NC(=O)[C@@H]1CCCCn2cc(nn2)C[C@H](NC(=O)[C@H](Cc2ccccc2)NC(=O)[C@H](Cc2c[nH]c3ccccc23)NC(=O)[C@@H]2CCCN2C(=O)[C@@H](NC(=O)[C@@H](N)Cc2ccccc2)C(C)C)C(=O)N[C@@H](CCCCN)C(=O)N[C@@H](Cc2ccccc2)C(=O)N[C@@H](CC(C)C)C(=O)N1)C(=O)N[C@@H](CC(C)C)C(N)=O`, the outcome in data set [1], in data set [3] and in data set [5] was Active. Besides, the Activity in data set [2] is 60%; in [6] it was “Active”; in data set [8], below 40%; in data set [9], below 20%. Also, the MIC in [4] and in [7] was above 100 µM throughout.

Take `CC[C@H](C)[C@H](NC(=O)[C@H](CCCNC(=N)N)NC(=O)[C@@H]1CCC(=O)NCCCC[C@H](NC(=O)[C@H](Cc2ccccc2)NC(=O)[C@H](Cc2c[nH]c3ccccc23)NC(=O)[C@@H]2CCCN2C(=O)[C@@H](NC(=O)[C@@H](N)Cc2ccccc2)C(C)C)C(=O)N[C@@H](CCCCN)C(=O)N[C@@H](Cc2ccccc2)C(=O)N[C@H](CC(C)C)C(=O)N1)C(=O)N[C@@H](CC(C)C)C(N)=O` (H-FVPWFKKF[dL]ERIL-NH2; lactam 6-10): the result in data set [1], in data set [10], in [3], in data set [14], in data set [16] and in data set [17] was Active. Besides, in [18], the result was Active. In addition, the Stability entry in [11] is on record as “Stable”. In addition, in data set [4], the MIC (commonly the smallest concentration in the dilution series that meets the test's criterion for growth inhibition) came out at 100 µM (≈ 170 µg/mL). Moreover, the Activity in data set [12] was -0.23; in data set [13], -0.23; in data set [15] it was “Toxic”; in data set [6] it was “Not Active”.
